Experimental data from publication PMC11780632 (Bioinformatics and Biology Insights, 2025).
Values after ≈ are worked out from the molar mass of the structure shown.

Legend:
[1] = tested on: S. aureus ATCC 25923; assay: Radial diffusion assay; format: cell-based, Staphylococcus aureus; conditions: RDA, Mueller-Hinton agar, 1 × 10^6 CFU/mL, 24 hours at 37°C, done 3 times
[2] = tested on: S. aureus ATCC 25923; assay: MIC and MBC, micro-broth dilution; format: cell-based; conditions: Staphylococcus aureus, ATCC25923, 24 h
Summary of the method: (§1)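 Strains were grown aerobically for 24 h at 37°C. Two-fold serial dilutions of test peptide were made in 96-well plates, and an equal volume of bacterial suspension at 1 × 10⁶ CFU/mL was added. Plates were incubated for 24 h at 37°C, with gentamicin as control. MIC was taken as the lowest concentration preventing growth.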

[3] = tested on: P. aeruginosa ATCC 27853; assay: MIC and MBC, micro-broth dilution; format: cell-based; conditions: Pseudomonas aeruginosa, ATCC27853, 24 h
Summary of the method: as §1

[4] = tested on: E. coli ATCC 25922; assay: MIC and MBC, micro-broth dilution; format: cell-based; conditions: Escherichia coli, ATCC25922, 24 h
Summary of the method: as §1

[5] = tested on: A. baumannii ATCC 19606; assay: MIC and MBC, micro-broth dilution; format: cell-based; conditions: Acinetobacter baumannii, ATCC19606, 24 h
Summary of the method: as §1

SMILES: CNC(C)C1CCC(N)C(OC2C(N)CC(N)C(OC3OCC(C)(O)C(NC)C3O)C2O)O1 (centres unmarked) [Gentamicin, gentamicin]
- diameter of the inhibition zone [1]: 26 mm
- MIC [2]: 2000 µM (≈ 955 µg/mL)
- MIC [3]: 4000 µM (≈ 1910 µg/mL)
- MIC [4]: 1000 µM (≈ 478 µg/mL)
- MIC [5]: 8000 µM (≈ 3820 µg/mL)
